The source made the active and inactive calls. The rule behind the calls is not given here.
Experiments:
MCF7 = assay: CYtotoxicity against ER-positive human MCF7 cells by MTS assay; assay type: functional, cell-based
Method in brief: (§1)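 Cells seeded at 2×10^3/well, exposed to DMSO or 0.01, 0.1, 1, 5, 10 and 100 μM compound for 72 h. MTS reagent added, then OD at 550 nm read after 1 h at 37 °C. Quadruplicate wells per concentration.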

PANC-1 = assay: CYtotoxicity against human PANC1 cells by MTS assay; assay type: functional, cell-based; method in brief: as §1
ASPC1 = assay: CYtotoxicity against human AsPC1 cells by MTS assay; assay type: functional, cell-based; method in brief: as §1
MDA-MB-231 [1] = assay: CYtotoxicity against ER-negative human MDA-MB-231 cells by MTS assay; assay type: functional, cell-based; method in brief: as §1
MDA-MB-231 [2] = assay: Antitumor activity against human MDA-MB-231 cells xenografted in immunodeficient nude mouse assessed as reduction in tumor volume at 50 mg/kg, po administered 5 days a week; assay type: functional, organism-based; design: dose 50 mg/kg
Method in brief: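 Female nude mice aged 4–6 weeks were used, housed in a barrier unit. Each mouse received 2.5×10^6 fresh MDA-MB-231 cells in 100 µL PBS into the 3rd mammary fat pad (orthotopic). Mice were randomized into 2 groups of 6–7. Oral dosing or vehicle (50% DMSO/50% PEG) started once tumors reached 200 mm³. Tumor volume measured daily, calculated as 0.5×L×W².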

MDA-MB-231 [3] = assay: Cell cycle arrest in human MDA-MB-231 cells assessed as accumulation at S phase after 24 hrs by flow cytometry; assay type: functional, cell-based
MDA-MB-231 [4] = assay: Cell cycle arrest in human MDA-MB-231 cells assessed as accumulation at S phase at 5 uM after 24 hrs by flow cytometry (reference value: 16.7 %); assay type: functional
MDA-MB-231 [5] = assay: Cell cycle arrest in human MDA-MB-231 cells assessed as accumulation at G0/G1 phase at 5 uM after 24 hrs by flow cytometry (reference value: 53.6 %); assay type: functional
MDA-MB-231 [6] = assay: Cell cycle arrest in human MDA-MB-231 cells assessed as accumulation at G2/M phase at 2.5 uM after 24 hrs by flow cytometry (reference value: 25.1 %); assay type: functional
MDA-MB-231 [7] = assay: Cell cycle arrest in human MDA-MB-231 cells assessed as accumulation at S phase at 2.5 uM after 24 hrs by flow cytometry (reference value: 16.7 %); assay type: functional
MDA-MB-231 [8] = assay: Cell cycle arrest in human MDA-MB-231 cells assessed as accumulation at G0/G1 phase at 2.5 uM after 24 hrs by flow cytometry (reference value: 53.6 %); assay type: functional
MDA-MB-231 [9] = assay: Cell cycle arrest in human MDA-MB-231 cells assessed as accumulation at G2/M phase at 1 uM after 24 hrs by flow cytometry (reference value: 25.1 %); assay type: functional
MDA-MB-231 [10] = assay: Cell cycle arrest in human MDA-MB-231 cells assessed as accumulation at S phase at 1 uM after 24 hrs by flow cytometry (reference value: 16.7 %); assay type: functional
MDA-MB-231 [11] = assay: Cell cycle arrest in human MDA-MB-231 cells assessed as accumulation at G2/M phase at 5 uM after 24 hrs by flow cytometry (reference value: 25.1 %); assay type: functional
MDA-MB-231 [12] = assay: Cell cycle arrest in human MDA-MB-231 cells assessed as accumulation at G0/G1 phase at 1 uM after 24 hrs by flow cytometry (reference value: 53.6 %); assay type: functional
MDA-MB-231 [13] = assay: Induction of apoptosis in human MDA-MB-231 cells assessed as dead cells at 5 uM after 48 hrs by annexin V-based flow cytometry (reference value: 0.24 %); assay type: functional
MDA-MB-231 [14] = assay: Induction of apoptosis in human MDA-MB-231 cells assessed as late apoptotic cells at 5 uM after 48 hrs by annexin V-based flow cytometry (reference value: 4.98 %); assay type: functional
MDA-MB-231 [15] = assay: Induction of apoptosis in human MDA-MB-231 cells assessed as early apoptotic cells at 5 uM after 48 hrs by annexin V-based flow cytometry (reference value: 4.16 %); assay type: functional
MDA-MB-231 [16] = assay: Induction of apoptosis in human MDA-MB-231 cells assessed as viable cells at 5 uM after 48 hrs by annexin V-based flow cytometry (reference value: 90.62 %); assay type: functional; conditions: MDA-MB-231, 48 h, read-out: Activity
MDA-MB-231 [17] = assay: Induction of apoptosis in human MDA-MB-231 cells assessed as dead cells at 2.5 uM after 48 hrs by annexin V-based flow cytometry (reference value: 0.24 %); assay type: functional
MDA-MB-231 [18] = assay: Induction of apoptosis in human MDA-MB-231 cells assessed as late apoptotic cells at 2.5 uM after 48 hrs by annexin V-based flow cytometry (reference value: 4.98 %); assay type: functional
MDA-MB-231 [19] = assay: Induction of apoptosis in human MDA-MB-231 cells assessed as early apoptotic cells at 2.5 uM after 48 hrs by annexin V-based flow cytometry (reference value: 4.16 %); assay type: functional
MDA-MB-231 [20] = assay: Induction of apoptosis in human MDA-MB-231 cells assessed as viable cells at 2.5 uM after 48 hrs by annexin V-based flow cytometry (reference value: 90.62 %); assay type: functional; conditions: MDA-MB-231, 48 h, read-out: Activity
MDA-MB-231 [21] = assay: Induction of apoptosis in human MDA-MB-231 cells assessed as dead cells at 1 uM after 48 hrs by annexin V-based flow cytometry (reference value: 0.24 %); assay type: functional
MDA-MB-231 [22] = assay: Induction of apoptosis in human MDA-MB-231 cells assessed as late apoptotic cells at 1 uM after 48 hrs by annexin V-based flow cytometry (reference value: 4.98 %); assay type: functional
MDA-MB-231 [23] = assay: Induction of apoptosis in human MDA-MB-231 cells assessed as early apoptotic cells at 1 uM after 48 hrs by annexin V-based flow cytometry (reference value: 4.16 %); assay type: functional
MDA-MB-231 [24] = assay: Induction of apoptosis in human MDA-MB-231 cells assessed as viable cells at 1 uM after 48 hrs by annexin V-based flow cytometry (reference value: 90.62 %); assay type: functional; conditions: MDA-MB-231, 48 h, read-out: Activity
MDA-MB-231 [25] = assay: Induction of apoptosis in human MDA-MB-231 cells assessed as caspase-3 cleavage at 5 uM after 24 to 48 hrs by Western blot analysis; assay type: functional, cell-based
Method in brief: (§2)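 Whole-cell lysates of treated MDA-MB-231 cells; 40 µg protein per lane run on 10% SDS-PAGE and transferred to nitrocellulose. Blocked in 5% milk/1% Tween 20 in TBS. Probed for pSTAT3-Y705 (1:3000), STAT3 (1:2000) and cleaved caspase-3 (1:2000), with β-actin as loading reference. Secondary antibody at 1:4000, ECL detection.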

[26] = target: Signal transducer and activator of transcription 3 (Homo sapiens) (UniProt P40763); assay: Inhibition of total STAT3 protein expression in human MDA-MB-231 cells at 5 uM after 24 hrs by Western blot analysis; assay type: cell-based; method in brief: as §2
[27] = target: Signal transducer and activator of transcription 3 (Homo sapiens) (UniProt P40763); assay: Inhibition of total STAT3 protein expression in human MDA-MB-231 cells at 5 uM after 48 hrs by Western blot analysis; assay type: cell-based; method in brief: as §2
[28] = target: Signal transducer and activator of transcription 3 (Homo sapiens) (UniProt P40763); assay: Inhibition of STAT3 phosphorylation at Tyr-705 in human MDA-MB-231 cells at 5 uM after 48 hrs by Western blot analysis; assay type: cell-based; method in brief: as §2
[29] = target: Signal transducer and activator of transcription 3 (Homo sapiens) (UniProt P40763); assay: Inhibition of STAT3 phosphorylation at Tyr-705 in human MDA-MB-231 cells at 5 uM after 24 hrs by Western blot analysis; assay type: cell-based; method in brief: as §2
[30] = target: Signal transducer and activator of transcription 3 (Homo sapiens) (UniProt P40763); assay: Inhibition of STAT3 promoter activity in human MDA-MB-231 cells at 5 uM after 24 hrs by luciferase reporter gene assay relative to control; assay type: cell-based
Method in brief: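 MDA-MB-231 cells seeded at 5×10^4/well in RPMI-1640 with 10% FBS and were transiently transfected 4 h after plating. Each well received 0.5 μg DNA: pSTAT3-Luc (95%) and renilla control vector (5%). Compound was added 5 h post-transfection for 24 h. Read-out is dual luciferase, as firefly/renilla ratio relative to DMSO control. Triplicate wells; representative of ≥3 independent experiments.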

MDA-MB-231 [31] = assay: Antiproliferative activity against human MDA-MB-231 cells assessed as change in cell morphology after 48 hrs by light microscopy; assay type: functional, cell-based
Mus musculus = assay: Toxicity in human MDA-MB-231 cells xenografted immunodeficient nude mouse assessed as change in body weight at 50 mg/kg, po; conditions: in vivo

Sequence of Signal transducer and activator of transcription 3 (Homo sapiens) (P40763 whole entry): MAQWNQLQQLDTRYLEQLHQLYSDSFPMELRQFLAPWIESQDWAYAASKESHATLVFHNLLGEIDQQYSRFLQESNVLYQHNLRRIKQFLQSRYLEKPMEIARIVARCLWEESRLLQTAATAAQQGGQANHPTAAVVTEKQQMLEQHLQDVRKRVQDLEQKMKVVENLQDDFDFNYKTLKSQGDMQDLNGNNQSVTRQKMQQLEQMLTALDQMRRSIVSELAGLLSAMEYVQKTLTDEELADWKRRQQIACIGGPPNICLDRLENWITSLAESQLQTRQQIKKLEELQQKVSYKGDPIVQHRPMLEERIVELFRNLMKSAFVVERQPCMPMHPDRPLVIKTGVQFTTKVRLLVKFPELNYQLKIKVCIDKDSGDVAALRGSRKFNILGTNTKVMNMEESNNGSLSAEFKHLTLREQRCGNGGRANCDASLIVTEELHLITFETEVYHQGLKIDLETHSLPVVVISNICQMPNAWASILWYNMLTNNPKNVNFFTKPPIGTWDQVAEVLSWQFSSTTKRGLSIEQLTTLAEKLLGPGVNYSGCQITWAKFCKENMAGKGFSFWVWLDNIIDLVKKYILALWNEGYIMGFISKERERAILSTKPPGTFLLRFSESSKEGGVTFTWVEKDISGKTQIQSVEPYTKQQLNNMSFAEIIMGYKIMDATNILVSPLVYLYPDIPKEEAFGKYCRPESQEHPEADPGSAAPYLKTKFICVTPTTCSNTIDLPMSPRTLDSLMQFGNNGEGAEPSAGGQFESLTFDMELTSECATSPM

With `O=C(Nc1ccc2c(c1)S(=O)(=O)C=C2)c1cc(Cl)ccc1O` the IC50 (MCF7) was 910 nM, the IC50 (PANC-1) was 2340 nM and the IC50 (ASPC1) was 1920 nM. The IC50 (MDA-MB-231 [1]) was 1640 nM.

With `N#CCC(=O)Nc1ccc2c(c1)S(=O)(=O)C=C2` the IC50 (MCF7) was greater than 10000 nM and the IC50 (MDA-MB-231 [1]) was greater than 10000 nM.

Work on `N#C/C(=C\c1cccc(Br)n1)C(=O)Nc1ccc2c(c1)S(=O)(=O)C=C2` yielded an IC50 (MCF7) of 3310 nM, an IC50 (PANC-1) of 1640 nM and an IC50 (ASPC1) of 1540 nM. It also gave an IC50 (MDA-MB-231 [1]) of 1530 nM.

Work on `O=C(Nc1ccc2c(c1)S(=O)(=O)C=C2)c1ccncc1` yielded an IC50 (MCF7) greater than 10000 nM and an IC50 (MDA-MB-231 [1]) greater than 10000 nM.

`C[C@H](NC(=O)c1cc(-c2ccccc2)nc2ccccc12)c1ccccc1` was tested, and the IC50 (MCF7) was 2240 nM, the IC50 (PANC-1) was greater than 10000 nM and the IC50 (ASPC1) was greater than 10000 nM. It also gave an IC50 (MDA-MB-231 [1]) of 86000 nM.

For `O=C(Nc1ccc2c(c1)S(=O)(=O)C=C2)c1ccnc(-c2ccccc2)c1`, the IC50 (MCF7) was 3780 nM, the IC50 (PANC-1) was 3350 nM and the IC50 (ASPC1) was 1300 nM. For the same molecule, the IC50 (MDA-MB-231 [1]) was 1850 nM.

For `C[C@H](NC(=O)c1cc(Cl)ccc1O)c1ccccc1`, the IC50 (MCF7) was 900 nM, the IC50 (PANC-1) was 8440 nM and the IC50 (ASPC1) was 7540 nM. For the same molecule, the IC50 (MDA-MB-231 [1]) was 8880 nM.

Work on `O=C(Nc1ccc2c(c1)S(=O)(=O)C=C2)c1cc(-c2ccccc2)nc(-c2ccccc2)c1` yielded an IC50 (MCF7) of 650 nM, an IC50 (PANC-1) of 310 nM and an IC50 (ASPC1) of 120 nM. The IC50 (MDA-MB-231 [1]) was 450 nM.

`O=C(Nc1ccc2c(c1)S(=O)(=O)C=C2)c1cc(-c2ccccc2)nc2ccccc12` was tested, and the IC50 (MCF7) was 100 nM, the Activity (MDA-MB-231 [2]) was “Active” and the Activity (MDA-MB-231 [3]) was “Dose-dependent effect”. It also gave an Activity (MDA-MB-231 [4]) of 26.2%, an Activity (MDA-MB-231 [5]) of 34.1% and an Activity (MDA-MB-231 [6]) of 27.5%. The Activity (MDA-MB-231 [7]) was 21.9%, the Activity (MDA-MB-231 [8]) was 43.7% and the Activity (MDA-MB-231 [9]) was 27.6%. It also gave an Activity (MDA-MB-231 [10]) of 16.5%, an Activity (MDA-MB-231 [11]) of 25.8% and an Activity (MDA-MB-231 [12]) of 51.5%. For the same molecule, the Activity (MDA-MB-231 [13]) was 0.14%, the Activity (MDA-MB-231 [14]) was 14.21% and the Activity (MDA-MB-231 [15]) was 66.12%. The viability at 5 µM (MDA-MB-231 [16]) was 19.5%, the Activity (MDA-MB-231 [17]) was 0.32% and the Activity (MDA-MB-231 [18]) was 13.32%. The Activity (MDA-MB-231 [19]) was 28.53%, the viability at 2.5 µM (MDA-MB-231 [20]) was 57.8% and the Activity (MDA-MB-231 [21]) was 0.67%. It also gave an Activity (MDA-MB-231 [22]) of 9.26%, an Activity (MDA-MB-231 [23]) of 9.31% and a viability at 1 µM (MDA-MB-231 [24]) of 80.8%. For the same molecule, the Activity (MDA-MB-231 [25]) was “Active”, the inhibition [26] was “Active” and the inhibition [27] was “Active”. The inhibition [28] was “Active”, the inhibition [29] was “Active” and the inhibition [30] was 65%. The Activity (MDA-MB-231 [31]) was “Dose-dependent effect”, the IC50 (PANC-1) was 260 nM and the IC50 (ASPC1) was 1250 nM. The IC50 (MDA-MB-231 [1]) was 290 nM and the Activity (Mus musculus) was “Non-toxic”.

`O=C(Nc1ccc2c(c1)S(=O)(=O)C=C2)c1ccnc2ccccc12` was tested, and the IC50 (MCF7) was 2970 nM, the IC50 (PANC-1) was 7920 nM and the IC50 (ASPC1) was 6970 nM. For the same molecule, the IC50 (MDA-MB-231 [1]) was 6210 nM.

With `O=C(Nc1nnc(-c2ccco2)o1)c1cc(Cl)ccc1O` the IC50 (MCF7) was greater than 10000 nM, the IC50 (PANC-1) was greater than 10000 nM and the IC50 (ASPC1) was greater than 10000 nM. The IC50 (MDA-MB-231 [1]) was greater than 10000 nM.

Molecule `O=C(Nc1ccc2c(c1)S(=O)(=O)C=C2)c1c2ccccc2nc2ccccc12` has an IC50 (MCF7) greater than 10000 nM, an IC50 (PANC-1) greater than 10000 nM and an IC50 (ASPC1) greater than 10000 nM. It also gave an IC50 (MDA-MB-231 [1]) greater than 10000 nM.

— ChEMBL document CHEMBL2331081, “Fragment-based drug design and identification of HJC0123, a novel orally bioavailable STAT3 inhibitor for cancer therapy” (Eur J Med Chem, 2013)
